Results on 10 compounds are retold here after PubChem BioAssay AID504476 (NMMLSC, 2011).

Structures are written as SMILES. Activity calls are given as the source filed them.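 Rule for the calls: active = toxic dose divided by the dose restoring drug killing exceeds 10, where toxic dose is under 15 µM; inactive = the rest.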

The subject of this test is Jurkat/DNR + daunorubicin, trypan blue viability, 3 d. Description: chemoreversal in ABCB1-expressing Jurkat/DNR cells – cell-based, trypan blue viability, SAR set 2, SAR follow-up (AID 504476). The note with it: for CC50: measured here: TD50 toxicity without chemotherapeutic. The gist of the method:
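System: Jurkat/DNR cells; quantity: 100,000 cells per mL; also added: daunorubicin held at a fixed, constant concentration; times: 3-day compound exposure alongside daunorubicin; technique: trypan blue exclusion with light-microscopy cell counting; evaluation: concentration halving cell viability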

In general, EC50 refers to the concentration giving half of the maximal effect. Usually CC50 stands for the concentration at which the toxic effect on the cells reaches its halfway point.

As for `O=C(c1ccoc1)N1CCCN(c2cc(-c3ccco3)nc3cc(-c4ccccc4)nn23)C1`, the EC50 is 0.35 µM (inactive) and the 50% cytotoxic concentration (CC50) stood at 12 µM.

As for `O=C(c1ccoc1)N1CCN(c2cc(-c3ccoc3)nc3cc(-c4ccccc4)nn23)CC1`, the EC50 was 0.42 µM (inactive) and the CC50 came to 7.3 µM.

Take `COc1cccc(-c2cc(N3CCN(C(=O)c4ccoc4)CC3)n3nc(-c4ccccc4)cc3n2)c1`: the EC50 was 0.18 µM (inactive) and the CC50 was 5.7 µM.

In the case of `COc1cccc(-c2cc3nc(-c4ccco4)cc(N4CCN(C(C)=O)CC4)n3n2)c1`, the 50% effective concentration (EC50) is 0.32 µM and the CC50 is 49.3 µM.

For `COc1ccccc1-c1cc(N2CCN(C(=O)c3ccoc3)CC2)n2nc(-c3ccccc3)cc2n1`, the EC50 was 0.17 µM (inactive) and the cytotoxic concentration (CC50) was found to be 3.7 µM.

Regarding `O=C(c1ccoc1)N1CCN(c2cc(-c3ccco3)nc3cc(-c4ccco4)nn23)CC1`, the EC50 was 0.19 µM (inactive) and the half-maximal cytotoxic concentration (CC50) came out at 1.93 µM.

On to `COc1ccc(-c2cc3nc(-c4ccco4)cc(N4CCN(C(=O)c5ccoc5)CC4)n3n2)cc1`, for which the EC50 was 5.77 µM and the CC50 is greater than 100 µM.

Take `Cc1ccc(-c2cc3nc(-c4ccco4)cc(N4CCN(Cc5ccoc5)CC4)n3n2)cc1`: the EC50 was 0.35 µM (inactive) and the CC50 is 12.5 µM.

Take `CC(=O)N1CCN(c2cc(-c3ccco3)nc3cc(-c4ccccc4)nn23)CC1`: the EC50 is 0.19 µM (inactive) and the CC50 is 10.1 µM.

Take `CC(=O)N1CCN(c2cc(-c3ccco3)nc3cc(-c4cccc(Cl)c4)nn23)CC1`: the concentration giving a half-maximal response (EC50) was 0.08 µM and the CC50 stood at 17.6 µM.
